In the library only some 2.7% were active in any assay of this set; here they are far more common.
PAFAH2 inh: inhibitors of human PAFAH2; Q99487; recombinant PAFAH2, FP-rhodamine activity probe, fluorescence polarization; inhibition, % at 3.39 µM; hit rate 0.99% among 340,000; AID 492956;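 active = inhibition above the mean over all tested compounds plus 3 SD, cut at about 30% in these data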;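 note: inhibitors block probe labeling of enzyme so polarization drops; 0% = enzyme with DMSO and 100% = wells lacking PAFAH2 protein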
pPAFAH inh: pPAFAH (human) enzyme inhibition; Q13093; recombinant pPAFAH, FP-rhodamine probe fluorescence polarization; inhibition, % at 3.39 µM; hit rate 1.5% among 330,000;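 active = inhibition above the mean inhibition across the screen plus 3 SD, cut at about 25% in these data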;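 note: inhibitors block binding of the rhodamine activity-based probe so polarization drops; 0% = enzyme with DMSO and 100% = wells lacking pPAFAH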
Target sequence (Q13093 whole entry, looked up): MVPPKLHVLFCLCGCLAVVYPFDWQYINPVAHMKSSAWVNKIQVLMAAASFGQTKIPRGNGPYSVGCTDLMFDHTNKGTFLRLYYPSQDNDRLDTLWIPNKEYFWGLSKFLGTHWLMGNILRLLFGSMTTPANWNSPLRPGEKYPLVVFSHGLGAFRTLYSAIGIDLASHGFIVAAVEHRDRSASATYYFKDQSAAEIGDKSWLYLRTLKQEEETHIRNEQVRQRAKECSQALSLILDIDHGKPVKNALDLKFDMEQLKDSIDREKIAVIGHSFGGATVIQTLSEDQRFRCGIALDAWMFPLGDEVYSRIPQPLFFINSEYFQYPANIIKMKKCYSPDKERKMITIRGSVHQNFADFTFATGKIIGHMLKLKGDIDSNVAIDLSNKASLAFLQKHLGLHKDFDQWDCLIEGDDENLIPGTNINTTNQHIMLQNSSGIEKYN
PAFAH1B2 FP inh: PAFAH1B2 (human) inhibition; recombinant PAFAH1B2, FP-rhodamine activity probe, fluorescence polarization; inhibition, % at 3.39 µM; hit rate 1.2% among 340,000; AID 492953;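 active = inhibition above the mean of all tested compounds plus 3 SD, cut at about 24% in these data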;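 note: 0% = enzyme with DMSO and 100% = wells lacking PAFAH1B2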
ASAP1 inh: ASAP1 ArfGAP inhibition; ASAP1-stimulated ARF1 GTP hydrolysis, GDP FP detection; AID 624377; Q9ULH1; hit rate 0.19% among 360,000; inhibition, % at 16.5 µM; in the data active = inhibition above about 25%;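 note: 0% = vehicle with enzyme and substrate and 100% = no enzyme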
PAFAH1B3 inh: blocks human PAF acetylhydrolase 1B catalytic subunit 3 | Q15102 | recombinant PAFAH1B3, FP-rhodamine probe, fluorescence polarization | inhibition, % at 3.39 µM | hit rate 0.28% among 340,000 | AID 492972;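 active = inhibition above the screen-wide average of all tested compounds plus 3 SD, cut at about 25% in these data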;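 note: 0% = enzyme with DMSO only and 100% = wells lacking PAFAH1B3 protein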
ARFGAP1 inhibitor: inhibitors of rat ARFGAP1. Q62848. Arfgap1-stimulated ARF1 GTP hydrolysis, GDP FP detection. inhibition, % at 16.5 µM. hit rate 0.26% among 360,000. AID 651572;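 active = inhibition above a per-plate limit, mean inhibition of low control wells plus 3 SD, cut at about 25% in these data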;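 note: 0% = DMSO wells with enzyme and 100% = wells lacking Arfgap1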
Target sequence (Q62848 1-136 limits assumed): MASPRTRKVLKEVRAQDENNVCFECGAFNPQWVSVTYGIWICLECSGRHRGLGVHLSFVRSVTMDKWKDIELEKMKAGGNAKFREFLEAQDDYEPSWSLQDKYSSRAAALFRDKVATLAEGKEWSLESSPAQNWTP
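Material: rat Arfgap1 GAP domain (His6, aa 1-136), purified enzyme. Also added: human ARF1(Δ1-17)-GTP substrate. Compound dosing: 16.5 µM single point, 1.26% DMSO. Timing: enzyme reaction 120 min at 25 °C after 20 min preincubation. Signal: GDP detection by fluorescence polarization. Read-out basis: percent inhibition of GAP-stimulated GDP formation, scaled between DMSO and no-Arfgap1 medians.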
An asterisk follows results filed as active; x = not tested or not shown.

SMILES	PAFAH2 inh	pPAFAH inh	PAFAH1B2 FP inh	ASAP1 inh	PAFAH1B3 inh	ARFGAP1 inhibitor
CCCCN(C)C(=O)C1CCCN(S(=O)(=O)c2ccc3c(c2)CC(C)N3C(=O)C2CC2)C1 (stereo not given)	0	3	2	-2	3	-7
Cc1ccc(C2CC(=O)Oc3cc(O)ccc32)cc1 (stereo not given)	26	17	24*	10	34*	2
C=CCN1CC(COCCCC)Oc2ccc(Cl)cc2S1(=O)=O (stereo not given)	x	x	x	6	x	8
COc1ccc(CCN=C(N)NS(=O)(=O)c2ccc(F)cc2)cc1	-8	2	12	1	-8	5
COc1ccc(CCN2C(=O)CSC2c2ccc(F)cc2)cc1 (stereo not given)	-6	-2	26*	-4	1	7
COC(=O)N1Cc2ccnnc2CC1c1ccccc1-c1ccc(OC)cc1 (stereo not given)	x	x	x	-6	x	-4
O=C(CSc1nnc(SCc2ccccc2)s1)N/N=C/C=C\c1ccco1	27	28*	3	7	3	-3
C[C@H]1Cn2cnc(C(=O)N3CCN(c4ccccc4)CC3)c2C(=O)N1	x	x	x	5	x	-2
CCOC(=O)C1=CCN(S(=O)(=O)c2ccc(Cl)cc2)C1c1cccc(Br)c1 (stereo not given)	x	x	x	1	x	-4
O=C(NC(=S)N1CCN(c2ccc(C(F)(F)F)cc2[N+](=O)[O-])CC1)c1cccs1	4	34*	2	0	-3	9
OCc1ccccc1OCc1ccccc1	x	x	x	-20	x	0
Cc1ccc(S(=O)(=O)N2CCN(CC(=O)Nc3ccccc3Cl)CC2)cc1	-1	2	8	7	4	4
CC(C)N(c1cc(=O)nc2ccccn12)C(C)C	x	x	x	-10	x	-13
CCN(CC)C(=O)[C@H]1C[C@@H]2[C@H](C[C@@H](c3ccccc3)[C@H]1C)N(c1ccc(F)cc1)C(=O)N2CCCOc1ccccc1	x	x	x	-16	x	4
Cc1noc(C)c1-c1nc(CS(=O)(=O)c2ccc(Cl)cc2)no1	9	-4	30*	-10	5	-8
O=C(O/N=C/c1ccc(Cl)cc1)C1CCCCC1	77*	5	94*	12	12	7
O=C(COC(=O)c1ccc([N+](=O)[O-])s1)Nc1ccccc1	81*	15	10	0	34*	-6
COc1ccc(/C=C/CN2CCC(C(=O)NC(c3ccc(F)cc3)c3ccc4ccccc4n3)CC2)cc1 (stereo not given)	x	x	x	-11	x	1
CCCCc1c(-c2ccccc2OC)ncn1Cc1ccc(OC)cc1	x	x	x	3	x	5
CCOC(=O)c1ccc(NC(=O)C2CCN(C(=O)c3ccc(OC)c(OC)c3)CC2)cc1	-1	29*	3	5	-3	2
COc1cc(NC(=O)CNC(c2ccccc2)c2ccccc2)cc(OC)c1OC	0	5	1	-8	0	-1
O=C(CCc1nnc(CCCc2ccccc2)o1)NCCc1ccccc1	1	1	24*	-16	-1	-2
Cc1ccc(-c2ccc(CCC(=O)O)n2-c2ccc(O)cc2)cc1	-5	21	13	8	6	0
O=C(CN1CSCC1=O)N1CCN(S(=O)(=O)c2ccc(Cl)cc2)CC1	-3	2	29*	-12	12	2
COC(=O)C1=C(C)N(Cc2ccc(C(F)(F)F)cc2)C(=NCc2ccccc2)NC1c1cccc(Cl)c1 (stereo not given)	x	x	x	-5	x	-6
SMILES	PAFAH2 inh	pPAFAH inh	PAFAH1B2 FP inh	ASAP1 inh	PAFAH1B3 inh	ARFGAP1 inhibitor
COC(=O)C1=C(C)N(Cc2ccc(Cl)cc2)C(=S)NC1c1ccc(Cl)cc1 (stereo not given)	x	x	x	-5	x	2
COc1cc(NC(=O)c2cc(OC)c(OC)c(OC)c2)c2ncccc2c1	-2	x	27*	-10	10	-4
O=C1C(Cl)=C(N2CCN(c3ccccc3[N+](=O)[O-])CC2)C(=O)c2ccccc21	40*	16	28*	0	49*	6
COc1ccc(N=CC2=C(Nc3ccc(OC)cc3)c3c(C)nn(-c4ccccn4)c3CC2)cc1	x	54*	x	x	x	x
O=C1Nc2ccccc2SC(c2ccccc2)C1O (stereo not given)	12	34*	6	12	1	3
Cc1ccccc1C(=O)N[C@@H](CC(C)C)C(=O)N1CCC[C@H]1C(=O)NCc1ccccc1	x	x	x	-1	x	8
CCCCN1C(=O)C(=O)N(CC(=O)Nc2sc(CC)cc2C(=O)OCC)C1=O	-2	33*	6	4	3	8
O=C1CCCN1C(=O)COc1cc(F)ccc1[N+](=O)[O-]	4	-1	-3	5	0	8
Cc1ccc(CCNC(=O)C2CCCN(S(=O)(=O)c3c(C)noc3C)C2)cc1 (stereo not given)	6	8	27*	-1	4	-14
CC(=O)NN1C(=O)/C(=C/c2ccc(C(C)C)cc2)SC1=S	-3	12	42*	-7	7	4
C[C@H](CO)N1C[C@H](C)[C@@H](CN(C)C(=O)Nc2ccc(C(F)(F)F)cc2)Oc2c(NC(=O)Nc3ccccc3)cccc2C1=O	-9	1	57*	4	-9	-12
Cc1nn(-c2ccccc2)c(Cl)c1/C=C1\SC(=S)N(CCCCCC(=O)O)C1=O	7	28*	3	-2	12	-14
COCc1cc(N2CCNC[C@H]2C)ccc1N1C[C@@H](C)O[C@@H](C)C1	x	x	x	-15	x	4
CC(C)(C)[C@H]1COC(=O)[C@@H](Cc2ccc(F)cc2)CC/C=C/C[C@@H](CC(=O)N[C@H](CO)Cc2ccccc2)C(=O)N1	4	7	31*	7	4	-15
CCN(CC)c1ccc(C(=O)n2cnc3ccccc32)cc1	30	30*	1	8	7	-8
NS(=O)(=O)c1ccc(NC(=O)COC(=O)CCC2CCCC2)cc1	5	-3	4	7	0	8
Cc1ccc(CNS(=O)(=O)c2ccc3c(c2)OCCO3)cc1	6	5	27*	0	6	-4
CCCCCNC(=O)C(C)Sc1ccc(Cl)cc1 (stereo not given)	4	-2	30*	10	3	-5
Cc1cc2c(c(=O)o1)[C@@]1(C(=O)N(C)c3ccccc31)C1=C(CCC1=O)O2	x	x	x	0	x	2
Cn1nnc(NC(=O)/C=C/c2ccco2)n1	x	3	x	-2	x	1
OC1COC(c2ccccc2)OC1C(O)C1OC(c2ccccc2)OCC1O (stereo not given)	-2	x	2	-3	3	4
CC(=O)Nc1ccc(S(=O)(=O)N(C)CC(=O)OCC(=O)NC(C)C23CC4CC(CC(C4)C2)C3)cc1 (stereo not given)	7	-3	25*	-3	8	6
Cc1cc(C(=O)OCC(=O)NC2CCCCC2C)c2ccccc2n1 (stereo not given)	22	2	5	4	-1	-4
O=C(NOCc1ccccc1)c1ccccc1	-1	5	2	9	4	4
